One assay concerns HeLa. In words: Protecting effect against apoptosis induced by TNF-alpha in HeLa cells was determined. Format: functional, Homo sapiens. Summed up:
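HeLa cells exposed to TNF-a to induce apoptosis, with test inhibitor present. Viability read out as calcein AM uptake. The value reported is the inhibitor concentration giving 50% cell protection.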

The target of a further assay is T1, Caspase-9 (Homo sapiens, UniProt P55211).
T1 sequence (P55211 whole entry): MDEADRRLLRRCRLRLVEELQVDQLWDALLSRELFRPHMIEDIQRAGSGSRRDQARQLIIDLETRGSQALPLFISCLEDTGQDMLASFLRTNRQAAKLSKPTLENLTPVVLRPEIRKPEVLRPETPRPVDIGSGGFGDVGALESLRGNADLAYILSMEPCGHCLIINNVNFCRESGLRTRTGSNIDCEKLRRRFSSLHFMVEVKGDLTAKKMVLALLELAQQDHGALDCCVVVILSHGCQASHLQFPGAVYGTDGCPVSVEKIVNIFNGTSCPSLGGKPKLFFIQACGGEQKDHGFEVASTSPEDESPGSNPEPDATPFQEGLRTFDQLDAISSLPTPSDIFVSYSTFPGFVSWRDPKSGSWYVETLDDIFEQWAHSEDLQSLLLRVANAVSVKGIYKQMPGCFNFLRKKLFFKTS
The experiment in a line: Inhibition concentration required against caspase-9.

A short description of assay [1]: Inhibition concentration required against factor Xa.
Assay [2] addresses T2, Calpain-1 catalytic subunit (Homo sapiens, UniProt P07384).
T2 sequence (P07384 whole entry): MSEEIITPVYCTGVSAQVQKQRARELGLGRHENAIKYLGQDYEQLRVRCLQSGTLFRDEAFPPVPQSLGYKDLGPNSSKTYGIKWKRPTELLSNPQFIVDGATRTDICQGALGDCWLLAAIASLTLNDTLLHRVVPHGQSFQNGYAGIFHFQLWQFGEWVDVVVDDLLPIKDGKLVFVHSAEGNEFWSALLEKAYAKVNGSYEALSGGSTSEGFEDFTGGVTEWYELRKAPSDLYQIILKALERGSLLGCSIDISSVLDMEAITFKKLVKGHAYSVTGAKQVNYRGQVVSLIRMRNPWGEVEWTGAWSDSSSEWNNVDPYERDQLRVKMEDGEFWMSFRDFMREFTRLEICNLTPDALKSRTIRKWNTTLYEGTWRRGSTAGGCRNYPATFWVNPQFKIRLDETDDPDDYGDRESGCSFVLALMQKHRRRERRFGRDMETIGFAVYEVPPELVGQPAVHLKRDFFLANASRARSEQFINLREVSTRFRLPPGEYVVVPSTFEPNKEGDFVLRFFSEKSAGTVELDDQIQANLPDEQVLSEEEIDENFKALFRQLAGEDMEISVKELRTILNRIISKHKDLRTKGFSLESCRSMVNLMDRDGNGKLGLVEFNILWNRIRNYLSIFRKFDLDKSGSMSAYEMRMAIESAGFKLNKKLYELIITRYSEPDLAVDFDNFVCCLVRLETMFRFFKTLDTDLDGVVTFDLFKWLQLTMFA
The experiment in a line: Inhibition concentration required against calpain-1.

A short description of assay [3]: Inhibition concentration required against caspase-1.
Another assay concerns the target T3, Caspase-7 (Homo sapiens, UniProt P55210).
T3 sequence (P55210 whole entry): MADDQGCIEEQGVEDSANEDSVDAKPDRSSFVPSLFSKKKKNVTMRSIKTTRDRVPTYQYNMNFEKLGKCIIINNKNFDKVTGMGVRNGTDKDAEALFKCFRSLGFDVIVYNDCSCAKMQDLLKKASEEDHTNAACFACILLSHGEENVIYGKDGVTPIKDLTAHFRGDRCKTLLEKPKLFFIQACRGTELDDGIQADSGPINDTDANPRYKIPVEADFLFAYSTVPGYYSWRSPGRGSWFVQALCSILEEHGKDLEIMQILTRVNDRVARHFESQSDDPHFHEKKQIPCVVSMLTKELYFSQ
The experiment in a line: Inhibition concentration required against caspase-7.

In a further assay the target is Caspase-8 (Homo sapiens, UniProt Q14790). The experiment in a line: Inhibition concentration required against caspase-8.
The nature of assay [4]: Inhibition concentration required against cathepsin B. Details: species or system Homo sapiens.
For a further assay, the target named is T4, Caspase-3 (Homo sapiens, UniProt P42574).
T4 sequence (P42574 whole entry): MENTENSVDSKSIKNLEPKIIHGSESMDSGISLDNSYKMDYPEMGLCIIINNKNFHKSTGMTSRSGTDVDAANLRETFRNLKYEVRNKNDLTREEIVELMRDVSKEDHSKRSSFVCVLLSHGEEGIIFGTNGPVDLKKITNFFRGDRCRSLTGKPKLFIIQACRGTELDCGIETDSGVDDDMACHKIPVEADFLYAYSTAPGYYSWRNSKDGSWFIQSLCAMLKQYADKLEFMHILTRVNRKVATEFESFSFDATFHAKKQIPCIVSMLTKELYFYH
In words: Inhibitory activity against human recombinant caspase-3.

A short description of assay [5]: Percent survival of the mice after 3h treatment was determined after induction of apoptosis by anti-Fas antibody; Dose is 0.25 mg/kg. In kind it is functional. The note with it: Mus musculus. The procedure, abridged:
(§1)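 Mouse anti-Fas lethality model: mice given 8 µg anti-Fas monoclonal antibody (clone JO-2) IV, then 5 min later an IV dose of inhibitor (0.25–10 mg/kg) or vehicle. The aqueous vehicle contained 50 mM Tris–HCl. Six mice per group. Survivors were counted at 1, 3, 6 and 24 h and at 5 days, expressed as % of the animals in the group.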

Assay [6] is described as follows: Percent survival of the mice after 5 days treatment was determined after induction of apoptosis by anti-Fas antibody; Dose is 0 mg/kg. Format: functional, Mus musculus. Summed up: as §1
Assay [7] in a line: Percent survival of the mice after 5 days treatment was determined after induction of apoptosis by anti-Fas antibody; Dose is 1 mg/kg. In kind it is functional. The note with it: Mus musculus, 120 h. Summed up:
as §1

The nature of assay [8]: Percent survival of the mice after 6 hr treatment was determined after induction of apoptosis by anti-Fas antibody; Dose is 0.25 mg/kg. Format: functional. The note with it: Mus musculus. Summed up:
as §1

The nature of assay [9]: Percent survival of the mice after 24 hr treatment was determined after induction of apoptosis by anti-Fas antibody; Dose is 0.25 mg/kg. The note with it: Mus musculus. In kind it is functional. The procedure, abridged:
as §1

Assay [10] is described as follows: Percent survival of the mice after 5 days treatment was determined after induction of apoptosis by anti-Fas antibody; Dose is 10 mg/kg. Format: functional. The note with it: Mus musculus, 120 h. Summed up: as §1
Assay [11] can be described thus: Percent survival of the mice after 5 days treatment was determined after induction of apoptosis by anti-Fas antibody; Dose is 0.5 mg/kg. In kind it is functional. The note with it: Mus musculus, 120 h. Summed up:
as §1

The nature of assay [12]: Percent survival of the mice after 5 days treatment was determined after induction of apoptosis by anti-Fas antibody; Dose is 0.25 mg/kg. In kind it is functional. The following applies: Mus musculus, 120 h. Summed up:
as §1

The nature of assay [13]: Percent survival of the mice after 1 hr treatment was determined after induction of apoptosis by anti-Fas antibody; Dose is 0 mg/kg. Format: functional, Mus musculus. The procedure, abridged: as §1
Assay [14] is described as follows: Percent survival of the mice after 1 hr treatment was determined after induction of apoptosis by anti-Fas antibody; Dose is 1 mg/kg. Format: functional. The note with it: Mus musculus. Summed up:
as §1

Assay [15] is described as follows: Percent survival of the mice after 3h treatment was determined after induction of apoptosis by anti-Fas antibody; Dose is 0 mg/kg. Format: functional, Mus musculus. Summed up: as §1
The nature of assay [16]: Percent survival of the mice after 3h treatment was determined after induction of apoptosis by anti-Fas antibody; Dose is 1 mg/kg. In kind it is functional. The following applies: Mus musculus. Summed up: as §1
Assay [17] can be described thus: Percent survival of the mice after 6 hr treatment was determined after induction of apoptosis by anti-Fas antibody; Dose is 0 mg/kg. Format: functional, Mus musculus. The procedure, abridged:
as §1

Assay [18] is described as follows: Percent survival of the mice after 6 hr treatment was determined after induction of apoptosis by anti-Fas antibody; Dose is 1 mg/kg. In kind it is functional. The following applies: Mus musculus. The procedure, abridged: as §1
Assay [19] in a line: Percent survival of the mice after 1 hr treatment was determined after induction of apoptosis by anti-Fas antibody; Dose is 10 mg/kg. Format: functional. The following applies: Mus musculus. Summed up: as §1
The nature of assay [20]: Percent survival of the mice after 24 hr treatment was determined after induction of apoptosis by anti-Fas antibody; Dose is 0 mg/kg. Format: functional, Mus musculus. Summed up:
as §1

Assay [21] in a line: Percent survival of the mice after 24 hr treatment was determined after induction of apoptosis by anti-Fas antibody; Dose is 1 mg/kg. Format: functional. The following applies: Mus musculus. Summed up:
as §1

Assay [22] in a line: Percent survival of the mice after 3h treatment was determined after induction of apoptosis by anti-Fas antibody; Dose is 10 mg/kg. The following applies: Mus musculus. Format: functional. Summed up:
as §1

A short description of assay [23]: Percent survival of the mice after 6 hr treatment was determined after induction of apoptosis by anti-Fas antibody; Dose is 10 mg/kg. Format: functional. The note with it: Mus musculus. The procedure, abridged: as §1
Assay [24] is described as follows: Percent survival of the mice after 1 hr treatment was determined after induction of apoptosis by anti-Fas antibody; Dose is 0.5 mg/kg. Format: functional. The following applies: Mus musculus. The procedure, abridged: as §1
Assay [25] in a line: Percent survival of the mice after 24 hr treatment was determined after induction of apoptosis by anti-Fas antibody; Dose is 10 mg/kg. Format: functional. The note with it: Mus musculus. The procedure, abridged: as §1
Assay [26] in a line: Percent survival of the mice after 3h treatment was determined after induction of apoptosis by anti-Fas antibody; Dose is 0.5 mg/kg. Format: functional. The following applies: Mus musculus. Summed up: as §1
A short description of assay [27]: Percent survival of the mice after 6 hr treatment was determined after induction of apoptosis by anti-Fas antibody; Dose is 0.5 mg/kg. In kind it is functional. The note with it: Mus musculus. The procedure, abridged:
as §1

Assay [28] in a line: Percent survival of the mice after 1 hr treatment was determined after induction of apoptosis by anti-Fas antibody; Dose is 0.25 mg/kg. Format: functional. The note with it: Mus musculus. The procedure, abridged: as §1
Assay [29] in a line: Percent survival of the mice after 24 hr treatment was determined after induction of apoptosis by anti-Fas antibody; Dose is 0.5 mg/kg. In kind it is functional. The following applies: Mus musculus. Summed up: as §1

Caspase-8, sequence (Q14790 217-374 limits assumed): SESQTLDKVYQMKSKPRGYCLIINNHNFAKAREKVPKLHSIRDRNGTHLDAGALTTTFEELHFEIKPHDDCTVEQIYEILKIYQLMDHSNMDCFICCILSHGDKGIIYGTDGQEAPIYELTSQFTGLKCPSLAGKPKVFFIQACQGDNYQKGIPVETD
Caspase-8, sequence (Q14790 385-479 limits assumed): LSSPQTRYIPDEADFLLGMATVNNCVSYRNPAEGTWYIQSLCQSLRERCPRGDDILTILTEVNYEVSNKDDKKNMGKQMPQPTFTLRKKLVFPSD

As a reminder, the IC50 is the concentration that inhibits the measured activity by half. As to `CC(C)[C@H](NC(=O)OCc1ccc(Cl)cc1Cl)C(=O)NC(CC(=O)O)C(=O)CF` (stereo not given in full), the Protection in the assay on HeLa is 100 nM. Further, the IC50 at Caspase-9 is 9 nM; in [1] it was greater than 100000 nM; in [2] it was roughly 5000 nM; in [3], 26 nM; against Caspase-7 it was 10 nM; on Caspase-8, 6 nM. Also, the IC50 is roughly 10000 nM in assay [4] and 25 nM on Caspase-3. In addition, the survival at 0.25 mg/kg in assay [5] turned out to be 100%; in assay [8] it was 83%; in [9] it was 33%; in assay [12], 16%; in assay [28], 100%. For the same molecule, the Survival in assay [6], in assay [13], in assay [15], in assay [17] and in assay [20] was 0% in each case. Also, the survival at 1 mg/kg in assay [7], in assay [14], in assay [16], in [18] and in assay [21] was 100% in each case. The survival at 10 mg/kg in [10], in [19], in assay [22], in assay [23] and in assay [25] was 100% throughout. For the same molecule, the survival at 0.5 mg/kg in assay [11] was determined as 50%; in assay [24], 100%; in assay [26] it was 100%; in assay [27], 83%; in [29] it was 50%.
Turning to `CC(C)[C@H](NC(=O)OCc1cc(Cl)ccc1Cl)C(=O)NC(CC(=O)O)C(=O)CF` (stereo not given in full), in the assay on HeLa, the Protection worked out at 100 nM.
Still for that read-out and setting: next, `CC(C)[C@H](NC(=O)OCc1ccc(Cl)c(Cl)c1)C(=O)NC(CC(=O)O)C(=O)CF` (stereo not given in full): 150 nM.
Molecule `COC(=O)N[C@H](C(=O)NC(CC(=O)O)C(=O)CF)C(C)C` (stereo not given in full) came in with a Protection with HeLa of 500 nM.
Same read-out and setting: the figure for `CC(C)[C@H](NC(=O)OCc1ccccc1)C(=O)NC(CC(=O)O)C(=O)CF` (stereo not given in full) is 250 nM; for `CC(C)[C@H](NC(=O)OCC1CCCC1)C(=O)NC(CC(=O)O)C(=O)CF` (stereo not given in full) it is 300 nM; for `CC(C)[C@H](NC(=O)OCc1ccc(F)cc1)C(=O)NC(CC(=O)O)C(=O)CF` (stereo not given in full) it is 150 nM.

These data come from ChEMBL document CHEMBL1137919, “Dipeptidyl aspartyl fluoromethylketones as potent caspase inhibitors: SAR of the N-protecting group” (Bioorg Med Chem Lett, 2004).
